Assays:
[1] = system: class D β-lactamases (DBLs); details: in vitro; cited from earlier work
[2] = target: OXA-48 (Klebsiella pneumoniae, UniProt Q6XEC0); assay: Steady-state enzyme kinetics of substrate hydrolysis by OXA-48; format: biochemical; details: for OXA-48 kcat/Km value smaller compared to imipenem: relative to imipenem kcat/Km
[3] = target: OXA-163 (Klebsiella pneumoniae, UniProt Q6XEC0, DEL214-217/S212D); assay: Steady-state enzyme kinetics of substrate hydrolysis by OXA-163; format: biochemical, Klebsiella pneumoniae and Enterobacter cloacae; details: for Km / kcat: 30°C, 50 mM sodium phosphate pH 7.2, 15 mM sodium bicarbonate
In short: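 OXA-163 was purified from induced culture supernatant (0.4 mM IPTG, 23°C, 20 h) by zinc-chelate chromatography and size exclusion, and quantified at A280. Hydrolysis was followed by UV at 260 nm (ceftazidime, cefotaxime), 262 nm (cephalothin), 298 nm (meropenem), or 299 nm (imipenem, doripenem, […]). Data were fitted to Michaelis–Menten; where Vmax was unreachable, kcat/Km came from a first-order fit.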

[4] = target: OXA-163 class D β-lactamase (Klebsiella pneumoniae and Enterobacter cloacae); assay: SEC
[5] = target: OXA-163 class D β-lactamase (Klebsiella pneumoniae and Enterobacter cloacae); assay: crystal structure
[6] = target: OXA-163 class D β-lactamase (Klebsiella pneumoniae and Enterobacter cloacae); assay: crystal structure; remark: listed apart in the source
[7] = target: the molecule itself; assay: SEC

Molecule: [Cl-].[Na+] [NaCl, sodium chloride]
- sodium chloride concentration at which most DBLs are fully inhibited [1]: 100 mM

Molecule: C[C@@H](O)[C@H]1C(=O)N2C(C(=O)O)=C(S[C@@H]3CN[C@H](C(=O)N(C)C)C3)[C@H](C)[C@H]12 [Meropenem, meropenem]
- OXA-48 kcat/Km value smaller compared to imipenem [2]: 53 fold
- Km ([3]; OXA-163): 5.3 ± 0.5 µM
- kcat ([3]; OXA-163): 0.021 ± 0.001 s⁻¹

Molecule: OXA-163 class D β-lactamase (enzyme)
- stoichiometry N [4]: 2
- stoichiometry N [5]: 2
- stoichiometry N [6]: 2

Molecule: CO/N=C(\C(=O)N[C@@H]1C(=O)N2C(C(=O)O)=C(COC(C)=O)CS[C@H]12)c1csc(N)n1 [Cefotaxime, cefotaxime]
- Km ([3]; OXA-163): 36 ± 11 µM
- kcat ([3]; OXA-163): 14 ± 1 s⁻¹

Molecule: C[C@@H](O)[C@H]1C(=O)N2C(C(=O)O)=C(SCCN=CN)C[C@H]12 [Imipenem, imipenem]
- Km ([3]; OXA-163): 3.6 ± 1 µM
- kcat ([3]; OXA-163): 0.004 ± 0.001 s⁻¹
- drop in the catalytic efficiency of OXA-163 in comparison to OXA-48 ([3]; kcat/Km OXA-48 versus OXA-163): 820 fold

Molecule: CC(=O)OCC1=C(C(=O)O)N2C(=O)[C@@H](NC(=O)Cc3cccs3)[C@H]2SC1 [Cephalothin, cephalothin]
- Km ([3]; OXA-163): 3.4 ± 0.4 µM
- kcat ([3]; OXA-163): 1.7 ± 0.1 s⁻¹

Molecule: O=C(Cc1cccs1)N[C@@H]1C(=O)N2C(C(=O)O)=C(/C=C/c3ccc([N+](=O)[O-])cc3[N+](=O)[O-])CS[C@H]12 [Nitrocefin, nitrocefin]
- Km ([3]; OXA-163): 19 ± 8 µM
- kcat ([3]; OXA-163): 34 ± 2 s⁻¹

Molecule: C[C@@H](O)[C@H]1C(=O)N2C(C(=O)O)=C(S[C@@H]3CN[C@H](CNS(N)(=O)=O)C3)[C@H](C)[C@H]12 [Doripenem, doripenem]
- OXA-48 kcat/Km value smaller compared to imipenem [2]: 56 fold
- Km ([3]; OXA-163): 5 ± 0.4 µM
- kcat ([3]; OXA-163): 0.018 ± 0.001 s⁻¹

Molecule: CC(C)(O/N=C(\C(=O)N[C@@H]1C(=O)N2C(C(=O)[O-])=C(C[n+]3ccccc3)CS[C@H]12)c1csc(N)n1)C(=O)O [Ceftazidime, ceftazidime]
- hydrolysis by OXA-48 (steady-state kinetics analysis) [2]: does not hydrolyze
- hydrolysis by OXA-163 ([3]; OXA-163): does hydrolyze
- Km ([3]; OXA-163): > 1000 µM

B1: OXA-48 class D β-lactamase (enzyme)
chain: KEWQENKSWNAHFTEHKSQGVVVLWNENKQQGFTNNLKRANQAFLPASTFKIPNSLIALDLGVVKDEHQVFKWDGQTRDIATWNRDHNLITAMKYSVVPVYQEFARQIGEARMSKMLHAFDYGNEDISGNVDSFWLDGGIRISATEQISFLRKLYHNKLHVSERSQRIVKQAMLTEANGDYIIRAKTGYSTRIEPKIGWWVGWVELDDNVWFFAMNMDMPTSDGLGLRQAITKEVLKQEKIIP
- stoichiometry N [7]: 2

— article PMC5123777 (Biochemistry, 2015)
